STAT1 inh = reduces IFN-gamma driven STAT1 reporter signal; actives 0.35% (n = 200,000); inhibition, % at 5.5 µM; NIH 3T3 STAT1-luciferase reporter, luminescence;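 active = inhibition above a set limit, the mean inhibition across all tested compounds plus 3 SD, cut at about 34% in these data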;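 note: 0% = IFN-gamma with DMSO and 100% = IFN-gamma with 300 µM nifuroxazide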
STAT1 act-1 = increases IFN-gamma driven STAT1 reporter signal. NIH 3T3 STAT1-luciferase reporter, luminescence; 100% = IFN-gamma alone, no compound. activation (% of control), % at 5.5 µM. actives 2.6% (n = 200,000). AID 932;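 active = activation above the screen-wide mean activation plus 3 SD, cut at about 130% in these data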;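 note: raw ratio to IFN-gamma control signal so 100% means no change and 0% no light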
STAT3 inh = STAT3 signaling inhibition; U3A cells, IL-6 STAT3-luciferase reporter, luminescence; host cell line lacks STAT1; inhibition, % at 5.5 µM; actives 0.89% (n = 190,000); AID 862;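 active = inhibition above the mean inhibition across all screened compounds plus 3 SD, cut at about 44% in these data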;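 note: 0% = DMSO only wells and 100% = 100 µM nifuroxazide control wells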
APP 5'UTR act = activates APP 5'UTR luciferase reporter; SH-SY5Y APP 5'UTR luciferase reporter, luminescence; zero percent = DMSO vehicle wells; activation, % at 2 µM; actives 1% (n = 190,000); AID 1276;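 active = activation above a set limit, based on mean plus 3 SD of controls, cut at about 140% in these data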
NF-kB neuron act = raises NF-kB expression in human neuronal cells | fold change at 12.5 µM | actives 1.6% (n = 190,000) | NF-kB reporter expression; stronger effect = higher value; in the data active = fold change above about 3.3
STAT3 act-1 = increases IL-6 driven STAT3 reporter signal; activation (% of control), % at 5.6 µM; U3A cells, IL-6 STAT3-luciferase reporter, luminescence; 100% = signal with IL-6 EC80 alone; AID 871; actives 0.91% (n = 190,000);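 active = activation above the screen-wide mean of compound activation plus 3 SD, cut at about 130% in these data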;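 note: 0% = background luminescence of wells with medium and substrate only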
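Detection: reporter luminescence signal / Assay system: STAT1-lacking human U3A cells, STAT3 luciferase reporter / Incubation: compound pre-incubation 1 h before IL-6, then 6 h stimulation at 37 °C / Control set: IL-6-only high control / Read-out: % activation relative to IL-6 control / Probe or stimulus: Interleukin-6, 33 ng/mL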
STAT3 act-2 = STAT3 activation, confirmation assay | U3A STAT3-luciferase reporter, IL-6 potentiation, luminescence; U3A cells lack STAT1; 100 means same as IL-6 alone | AID 1267 | potentiation (% of control), % at 5.7 µM | shares compounds with STAT3 act-1 | actives 64% (n = 1,200);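 active = percent activation of the STAT3 luciferase reporter above a set limit taken from the earlier primary screen, cut at about 130% in these data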;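 note: 0% = background signal of medium plus substrate and 100% = median of IL-6 with DMSO wells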
NFkB act 2 = counter-screen for STAT3 activators: NF-kappaB activation; shares compounds with STAT3 act-1; human cells, NF-kappaB reporter activation; activation (% of control), % at 5.7 µM; actives 11% (n = 1,200); AID 1309; in the data active = activation above about 120%;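 note: reporter induced by TNF-alpha stimulation; 100% = median of stimulated DMSO wells and 0% = no signal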
STAT1 act-2 = activates STAT1, counter-screen to STAT3 activators; shares compounds with STAT3 act-1; NIH 3T3 STAT1-luciferase reporter, IFN-gamma, luminescence; activation (% of control), % at 5.7 µM; actives 13% (n = 1,200);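 active = activation above the solvent-only control well mean plus 3 SD, set per screening run, cut at about 120% in these data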;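 note: 100% = IFN-gamma with DMSO median signal so 100% means no change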
* marks the source's active call; other numbers are inactive results; / = no result shown. A selection: hits, their analogues and other compounds. The true share with any hit is near 5.1%.

SMILES	STAT1 inh	STAT1 act-1	STAT3 inh	APP 5'UTR act	NF-kB neuron act	STAT3 act-1	STAT3 act-2	NFkB act 2	STAT1 act-2
Oc1ccc(Nc2nc(NCC3CCCO3)c3ccccc3n2)cc1 (stereo unspecified)	3	98	21	15	0.49	89	/	/	/
CCOc1ccccc1-c1n[nH]c(=S)o1	-4	104	-86	-8	0.93	173*	156*	104	96
Cc1[nH]c2ccccc2c1CN1CCc2ccccc2C1	-2	102	-59	-5	2.4	158*	132	97	86
CCOC(=O)CSc1ncnc2c1cnn2-c1ccccc1	-4	103	-38	-11	1.2	138*	91	101	96
Cc1ccsc1/C=C/c1ccc2cccc(O)c2n1	3	97	-55	148*	5*	154*	176*	110	99
CCCn1c(CNC(=O)c2ccccc2)nc2ccccc21	-6	106	5	-26	2	100	/	/	/
Cc1ccc(C(=O)/C=C/c2ccccc2[N+](=O)[O-])cc1	-24	120	-36	35	0.92	138*	162*	121*	125*
Nc1ccn(Cc2ccccc2)n1	1	98	6	5	1.4	98	/	/	/
Cc1[nH]c2ccccc2c1/C=N/Nc1ccc(F)cc1F	-14	113	-59	17	1.1	155*	142*	108	121*
CCOC(=O)c1c(C)nc2sc3c(=O)n(-c4ccc(C(C)=O)cc4)cnc3c2c1-c1ccc(OC)cc1	4	97	4	7	0.57	101	/	/	/
COC(=O)c1ccccc1NC(=O)CSc1nc(C)cc(C)n1	1	99	9	0	0.89	97	/	/	/
CC(OC(=O)C1CCN(S(=O)(=O)c2ccc(Cl)cc2)CC1)C(=O)N1CCc2ccccc21 (stereo unspecified)	-2	102	-5	19	0.92	107	/	/	/
Cn1nc(C(=O)NC2CCCc3ccccc32)ccc1=O (stereo unspecified)	3	97	10	20	1.1	94	/	/	/
O=C(Nc1ccc(Oc2nnc(-c3ccccc3)c3ccccc23)cc1)c1ccccc1	9	92	-2	-5	1.2	101	/	/	/
O=c1c(Cl)c(N/N=C/c2ccc(Br)cc2)cnn1-c1ccccc1	-11	110	-55	5	0.99	150*	126	101	102
Cc1cc(C=C2C(=O)c3ccccc3C2=O)c(C)n1-c1ccc(C(=O)O)cc1	-6	104	8	-2	0.98	98	/	/	/
O=C(O)C1CC=CCC1C(=O)Nc1ccc(S(=O)(=O)N2CCCc3ccccc32)cc1 (stereo unspecified)	-4	103	-70	3	1.6	162*	146*	106	107
CCOC(=O)c1c2n(c3ccc(O)cc13)CCC2	-2	102	-72	7	1.1	163*	82	104	102
COc1ccc(C(=O)n2nc(C)cc2Nc2ccccc2)cc1	-24	122	-70	4	2.7	167*	153*	119	136*
O=C(Nc1cc(C(F)(F)F)ccc1N1CCOCC1)C1Cc2ccccc2CN1C(=O)c1ccco1 (stereo unspecified)	-3	103	-44	-3	0.73	139*	130	104	92
Cc1[nH]c2ccccc2c1C1(O)C(=O)N(C(C)C)c2ccccc21 (stereo unspecified)	2	98	-38	-7	0.66	137*	121	106	102
Cc1ccc(-n2nnc(-c3cc4ccccc4n3C)n2)cc1	-7	108	/	122	1.2	/	/	/	/
COc1ccccc1Cc1nc(-c2ccc(Br)o2)no1	-7	106	-64	12	1.6	156*	136*	114	126*
CCCc1cc2c(=O)c(-c3ccccn3)c(C)oc2cc1O	3	96	-12	30	1.2	116	/	/	/
O=C(NCC(c1ccc(F)cc1)N1CCOCC1)c1cccc(Br)c1 (stereo unspecified)	3	96	2	11	1.1	102	/	/	/
SMILES	STAT1 inh	STAT1 act-1	STAT3 inh	APP 5'UTR act	NF-kB neuron act	STAT3 act-1	STAT3 act-2	NFkB act 2	STAT1 act-2
COc1cccc(CN2CCN(Cc3cccn3-c3cccnc3)CC2CCO)c1 (stereo unspecified)	0	100	0	-25	1.1	105	/	/	/
Cc1cc(NC(=O)CN2CCOCC2)n(-c2nc3ccccc3s2)n1	1	99	-77	-2	0.59	165*	146*	102	99
O=C(COc1ccccc1Cl)Nc1cc(Cl)ccc1O	2	96	-74	29	1.2	166*	161*	100	94
CCOC(=O)C1CCCN(C(=O)c2ccc(C)cc2O)C1 (stereo unspecified)	-3	103	4	/	1.1	95	/	/	/
O=C1NC2(CCCCC2)Cc2ccccc21	3	97	5	-7	0.97	99	/	/	/
Cc1ccc(NC(=S)N2CCCC(c3nc4ccccc4[nH]3)C2)cc1 (stereo unspecified)	6	94	-3	0	0.55	110	/	/	/
O=C(Nc1ccccc1N1CCCC1)c1cc2ccccc2o1	-25	123	-60	90	1.5	152*	140*	124*	134*
Cc1ccc(Cn2ccc(-c3cnc(-c4ccccc4)s3)n2)cc1	-29	126	32	31	2.2	77	/	/	/
CCOc1ccccc1-n1nnnc1SCc1nc2ccccc2s1	-17	116	-70	36	0.85	166*	156*	119	128*
COCc1ccc(CN2CCc3c([nH]c4ccccc34)C2C(C)(C)C)o1 (stereo unspecified)	17	83	-44	15	1.4	140*	141*	105	93
COc1cc(/C=N/N(C)c2ccccc2)cc(Cl)c1O	3	97	10	29	1.7	97	/	/	/
Cc1ccc(CN(CC(=O)NC(C)(C)C)C(=O)CNC(=O)c2cccs2)cc1	6	95	10	7	0.99	93	/	/	/
Fc1ccccc1C1c2[nH]c3ccccc3c2CCN1CCCn1cccn1 (stereo unspecified)	-7	104	-44	-7	/	144*	133	102	93
Cc1[nH]n(-c2ccccc2)c(=O)c1N=Nc1ccccc1	-32	128	-56	120	4*	148*	176*	130*	174*
N/C(=N\NC(=O)c1ccc(F)cc1)c1cc2ccccc2oc1=O	0	99	-42	9	1.1	146*	142*	109	104
COc1ccccc1C(=O)Oc1ccc(C(C)C)cc1	-1	100	-2	26	1.1	107	/	/	/
c1coc(-c2nc3c4c5c(sc4ncn3n2)CCCC5)c1	9	91	22	3	0.82	84	/	/	/

Screening data deposited in PubChem by several laboratories.
